Measurements reported in ChEMBL document CHEMBL5661986, “Discovery of the SMYD3 Inhibitor BAY-6035 Using Thermal Shift Assay (TSA)-Based High-Throughput Screening” (SLAS Discov, 2021).
The source made the active and inactive calls. The rule behind the calls is not given here.

Experiments:
[1] = biological target: Cyclin-dependent kinase 12 (Homo sapiens, UniProt Q9NYV4); test: Inhibition of CDK12 (unknown origin) by using c-myc peptide as substrate in presence of ATP
[2] = biological target: Glycogen synthase kinase-3 beta (Homo sapiens, UniProt P49841); test: Inhibition of GSK-3-beta (unknown origin) by HTRF assay
[3] = biological target: Histone-lysine N-methyltransferase SUV39H2 (Homo sapiens) (UniProt Q9H5I1); test: Inhibition of SUV39H2 (unknown origin)
[4] = biological target: Mitotic checkpoint serine/threonine-protein kinase BUB1 (Homo sapiens, UniProt O43683); test: Inhibition of Bub1 (unknown origin) in presence of ATP
[5] = biological target: Histone-lysine N-methyltransferase SETDB1 (Homo sapiens) (UniProt Q15047); test: Inhibition of SETDB1 (unknown origin)
[6] = system: HGC-27; test: Antiproliferative activity against human HGC-27 cells assessed as inhibition of cell viability measured for 3 to 5 days by alamar blue staining based assay; type: functional
[7] = biological target: NUAK family SNF1-like kinase 1 (Homo sapiens, UniProt O60285); test: Inhibition of NUAK1 (unknown origin) in presence of ATP
[8] = biological target: Diacylglycerol kinase alpha (Mus musculus, UniProt O88673); test: Inhibition of mouse DGK alpha by ADP-Glo assay
[9] = biological target: Ribosomal protein S6 kinase alpha-6 (Homo sapiens, UniProt Q9UK32); test: Inhibition of RSK4 (unknown origin)
[10] = system: COLO-679; test: Antiproliferative activity against human COLO-679 cells assessed as inhibition of cell viability measured for 3 to 5 days by alamar blue staining based assay; type: functional
[11] = biological target: T1, Histone-lysine N-methyltransferase SMYD3 (Homo sapiens) (UniProt Q9H7B4); test: Inhibition of SMYD3 (unknown origin)
T1 sequence (whole entry): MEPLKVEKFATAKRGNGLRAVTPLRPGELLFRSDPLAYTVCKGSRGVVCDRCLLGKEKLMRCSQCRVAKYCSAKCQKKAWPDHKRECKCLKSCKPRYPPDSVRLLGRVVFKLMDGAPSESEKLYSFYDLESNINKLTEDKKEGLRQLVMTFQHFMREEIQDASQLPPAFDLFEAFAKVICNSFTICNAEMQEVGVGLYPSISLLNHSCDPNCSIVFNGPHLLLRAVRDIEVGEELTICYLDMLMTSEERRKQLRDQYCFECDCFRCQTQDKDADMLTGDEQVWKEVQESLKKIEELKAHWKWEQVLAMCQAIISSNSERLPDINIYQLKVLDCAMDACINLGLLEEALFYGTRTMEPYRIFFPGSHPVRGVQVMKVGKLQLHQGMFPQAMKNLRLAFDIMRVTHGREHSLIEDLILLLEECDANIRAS
Procedure, shortened: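 Recombinant human SMYD3 (aa 1–428, E. coli-expressed, His tag removed by TEV) at 10 nM. Reaction with 335 nM ³H-SAM and 15 µM biotinylated MAP3K2(249–273) peptide in 20 mM Tris pH 9, 2.5 mM DTT, 0.01% Triton X-100, 40 min at 23 °C. GuHCl quench, then SPA count of incorporated radioactivity. Quadruplicates normalized to DMSO and no-enzyme controls; IC50 from four-parameter logistic fit.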

[12] = biological target: Receptor-type tyrosine-protein kinase FLT3 (Homo sapiens, UniProt P36888); test: Inhibition of FLT3 (unknown origin)
[13] = biological target: N-lysine methyltransferase SMYD2 (Homo sapiens) (UniProt Q9NRG4); test: Inhibition of SMYD2 (unknown origin)
[14] = biological target: Serine/threonine-protein kinase 4 (Homo sapiens, UniProt Q13043); test: Inhibition of MST1 (unknown origin)
[15] = biological target: Protein arginine N-methyltransferase 6 (Homo sapiens) (UniProt Q96LA8); test: Inhibition of PRMT6 (unknown origin)
[16] = biological target: T2, Histone-lysine N-methyltransferase SMYD3 (Homo sapiens, UniProt Q9H7B4); test: Binding affinity to recombinant human SMYD3 expressed in Escherichia coli assessed as catalytic inhibition using DYDNPIFEKFGKGGTYPRRYHVSYHGK-Biotin as substrate by scintillation proximity assay
T2 sequence (Q9H7B4 whole entry): T1 sequence (whole entry)

[17] = biological target: Histone-arginine methyltransferase CARM1 (Homo sapiens) (UniProt Q86X55); test: Inhibition of PRMT4 (unknown origin)
[18] = biological target: Histone-lysine N-methyltransferase SETD2 (Homo sapiens) (UniProt Q9BYW2); test: Inhibition of SETD2 (unknown origin)
[19] = system: HaCaT; test: Antiproliferative activity against human HaCaT cells assessed as inhibition of cell viability measured for 3 to 5 days by alamar blue staining based assay; type: functional
[20] = biological target: RNA 5'-monophosphate methyltransferase (Homo sapiens) (UniProt Q7Z5W3); test: Inhibition of BCDIN3D (unknown origin)
[21] = biological target: High affinity nerve growth factor receptor (Homo sapiens, UniProt P04629); test: Inhibition of human TRK-A
[22] = biological target: N-lysine methyltransferase KMT5A (Homo sapiens) (UniProt Q9NQR1); test: Inhibition of SETD8 (unknown origin)
[23] = biological target: Histone-lysine N-methyltransferase, H3 lysine-36 specific (Homo sapiens) (UniProt Q96L73); test: Inhibition of NSD1 (unknown origin)
[24] = system: HT-29; test: Antiproliferative activity against human HT-29 cells assessed as inhibition of cell viability measured for 3 to 5 days by alamar blue staining based assay; type: functional
[25] = biological target: Aurora kinase A (Homo sapiens, UniProt O14965); test: Inhibition of Aurora A (unknown origin) by HTRF assay
[26] = Antiproliferative activity against human NCI-H2110 cells assessed as inhibition of cell viability measured for 3 to 5 days by alamar blue staining based assay; type: functional
[27] = Lipophilicity, log D of the compound at pH 7.5; type: physicochemical; conditions: buffer
[28] = biological target: T1, Histone-lysine N-methyltransferase SMYD3 (Homo sapiens); test: Binding affinity to recombinant human SMYD3 expressed in Escherichia coli assessed as change in enthalpy at 0.3 mM by isothermal titration calorimetry
Procedure, shortened: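 Syringe held compound at 0.3 mM in 20 mM HEPES pH 7.4, 150 mM NaCl, 0.005% Tween 20, 2.5% DMSO; eight 4 µL injections at 180 s intervals into SMYD3.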

[29] = organism: Homo sapiens; test: Inhibition of PRC2 (unknown origin)
[30] = biological target: Protein arginine N-methyltransferase 7 (Homo sapiens) (UniProt Q9NVM4); test: Inhibition of PRMT7 (unknown origin)

Glycogen synthase kinase-3 beta, sequence (P49841 whole entry): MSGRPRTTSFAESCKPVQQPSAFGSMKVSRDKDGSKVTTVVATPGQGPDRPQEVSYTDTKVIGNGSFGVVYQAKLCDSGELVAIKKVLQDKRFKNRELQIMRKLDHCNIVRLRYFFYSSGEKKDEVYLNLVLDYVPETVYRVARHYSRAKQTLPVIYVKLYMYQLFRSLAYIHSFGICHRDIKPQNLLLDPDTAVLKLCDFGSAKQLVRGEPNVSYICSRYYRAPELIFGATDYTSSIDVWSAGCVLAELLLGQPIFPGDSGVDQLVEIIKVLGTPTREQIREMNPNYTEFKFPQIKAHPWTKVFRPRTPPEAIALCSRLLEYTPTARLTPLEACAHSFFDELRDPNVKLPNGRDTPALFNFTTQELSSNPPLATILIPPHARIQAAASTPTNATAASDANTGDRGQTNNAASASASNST
Mitotic checkpoint serine/threonine-protein kinase BUB1, sequence (O43683 whole entry): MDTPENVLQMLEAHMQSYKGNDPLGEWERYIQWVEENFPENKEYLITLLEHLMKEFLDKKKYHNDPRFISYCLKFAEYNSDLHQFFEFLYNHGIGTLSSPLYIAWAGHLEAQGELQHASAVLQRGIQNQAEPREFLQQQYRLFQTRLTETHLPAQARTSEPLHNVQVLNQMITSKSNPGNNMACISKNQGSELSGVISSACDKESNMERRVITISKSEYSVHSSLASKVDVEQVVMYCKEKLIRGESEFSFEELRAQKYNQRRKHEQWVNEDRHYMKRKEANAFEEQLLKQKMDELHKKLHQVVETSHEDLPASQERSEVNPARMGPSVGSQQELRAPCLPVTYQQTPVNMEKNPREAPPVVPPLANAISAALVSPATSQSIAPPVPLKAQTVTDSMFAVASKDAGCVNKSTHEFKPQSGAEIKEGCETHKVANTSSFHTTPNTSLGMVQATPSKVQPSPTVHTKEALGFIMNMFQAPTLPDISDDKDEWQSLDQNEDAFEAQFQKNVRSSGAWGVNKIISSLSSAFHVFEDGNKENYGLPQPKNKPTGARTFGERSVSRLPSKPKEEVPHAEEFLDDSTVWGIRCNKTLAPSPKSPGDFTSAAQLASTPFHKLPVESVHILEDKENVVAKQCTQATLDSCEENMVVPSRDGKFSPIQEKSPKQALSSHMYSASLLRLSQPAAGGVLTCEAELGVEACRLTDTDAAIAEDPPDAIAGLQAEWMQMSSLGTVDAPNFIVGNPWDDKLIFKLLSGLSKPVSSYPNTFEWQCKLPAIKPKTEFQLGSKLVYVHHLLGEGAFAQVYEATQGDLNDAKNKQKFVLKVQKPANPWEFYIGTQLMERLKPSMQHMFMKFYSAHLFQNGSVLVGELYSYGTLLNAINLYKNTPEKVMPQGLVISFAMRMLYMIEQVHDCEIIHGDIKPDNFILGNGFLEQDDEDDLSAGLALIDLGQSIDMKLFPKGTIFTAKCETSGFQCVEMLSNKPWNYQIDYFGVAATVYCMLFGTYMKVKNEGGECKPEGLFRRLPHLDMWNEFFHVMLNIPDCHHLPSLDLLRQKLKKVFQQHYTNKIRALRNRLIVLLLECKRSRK
Protein arginine N-methyltransferase 6 (Homo sapiens), sequence (Q96LA8 whole entry, looked up): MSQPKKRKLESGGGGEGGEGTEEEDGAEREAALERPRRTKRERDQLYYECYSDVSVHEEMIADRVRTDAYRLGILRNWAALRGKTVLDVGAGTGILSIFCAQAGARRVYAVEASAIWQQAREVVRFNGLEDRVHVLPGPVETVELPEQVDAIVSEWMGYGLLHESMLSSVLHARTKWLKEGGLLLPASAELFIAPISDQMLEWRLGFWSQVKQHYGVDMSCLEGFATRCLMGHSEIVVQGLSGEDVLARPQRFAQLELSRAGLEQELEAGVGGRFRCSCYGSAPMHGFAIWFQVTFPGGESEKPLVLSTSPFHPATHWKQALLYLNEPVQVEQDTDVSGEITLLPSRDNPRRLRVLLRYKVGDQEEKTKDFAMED
High affinity nerve growth factor receptor, sequence (P04629 whole entry): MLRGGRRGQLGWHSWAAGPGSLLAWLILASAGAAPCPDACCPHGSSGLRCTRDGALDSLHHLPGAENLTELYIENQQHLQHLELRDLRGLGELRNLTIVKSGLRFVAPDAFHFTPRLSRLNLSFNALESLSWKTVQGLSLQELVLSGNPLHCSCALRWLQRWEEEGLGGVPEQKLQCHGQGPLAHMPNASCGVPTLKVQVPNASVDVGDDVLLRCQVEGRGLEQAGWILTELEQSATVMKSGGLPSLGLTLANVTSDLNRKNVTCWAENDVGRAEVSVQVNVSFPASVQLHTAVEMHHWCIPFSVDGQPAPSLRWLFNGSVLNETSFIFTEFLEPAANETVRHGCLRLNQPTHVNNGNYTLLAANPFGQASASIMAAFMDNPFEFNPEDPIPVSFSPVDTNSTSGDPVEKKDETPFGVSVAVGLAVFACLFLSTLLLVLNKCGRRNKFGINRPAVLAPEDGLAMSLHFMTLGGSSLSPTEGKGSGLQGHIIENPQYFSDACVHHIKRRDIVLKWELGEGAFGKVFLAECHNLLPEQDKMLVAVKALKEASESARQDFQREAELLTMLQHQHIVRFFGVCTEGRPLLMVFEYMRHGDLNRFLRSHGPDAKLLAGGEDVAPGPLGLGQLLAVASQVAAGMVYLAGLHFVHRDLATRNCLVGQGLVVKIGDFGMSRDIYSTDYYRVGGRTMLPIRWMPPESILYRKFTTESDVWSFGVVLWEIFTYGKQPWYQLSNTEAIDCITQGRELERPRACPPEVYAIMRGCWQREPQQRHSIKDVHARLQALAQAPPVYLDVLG
N-lysine methyltransferase KMT5A (Homo sapiens), sequence (Q9NQR1 whole entry): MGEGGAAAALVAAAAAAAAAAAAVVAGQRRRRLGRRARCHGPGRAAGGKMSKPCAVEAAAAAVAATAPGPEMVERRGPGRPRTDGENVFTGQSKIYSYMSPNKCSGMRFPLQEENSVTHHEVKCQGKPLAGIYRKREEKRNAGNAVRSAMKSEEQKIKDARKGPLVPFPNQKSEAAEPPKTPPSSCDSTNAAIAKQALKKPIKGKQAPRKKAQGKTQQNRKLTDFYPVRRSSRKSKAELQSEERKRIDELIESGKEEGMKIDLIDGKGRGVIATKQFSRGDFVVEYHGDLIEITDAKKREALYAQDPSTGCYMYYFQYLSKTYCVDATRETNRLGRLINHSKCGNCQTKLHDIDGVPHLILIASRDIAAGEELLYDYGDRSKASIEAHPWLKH
Histone-arginine methyltransferase CARM1 (Homo sapiens), sequence (Q86X55 whole entry): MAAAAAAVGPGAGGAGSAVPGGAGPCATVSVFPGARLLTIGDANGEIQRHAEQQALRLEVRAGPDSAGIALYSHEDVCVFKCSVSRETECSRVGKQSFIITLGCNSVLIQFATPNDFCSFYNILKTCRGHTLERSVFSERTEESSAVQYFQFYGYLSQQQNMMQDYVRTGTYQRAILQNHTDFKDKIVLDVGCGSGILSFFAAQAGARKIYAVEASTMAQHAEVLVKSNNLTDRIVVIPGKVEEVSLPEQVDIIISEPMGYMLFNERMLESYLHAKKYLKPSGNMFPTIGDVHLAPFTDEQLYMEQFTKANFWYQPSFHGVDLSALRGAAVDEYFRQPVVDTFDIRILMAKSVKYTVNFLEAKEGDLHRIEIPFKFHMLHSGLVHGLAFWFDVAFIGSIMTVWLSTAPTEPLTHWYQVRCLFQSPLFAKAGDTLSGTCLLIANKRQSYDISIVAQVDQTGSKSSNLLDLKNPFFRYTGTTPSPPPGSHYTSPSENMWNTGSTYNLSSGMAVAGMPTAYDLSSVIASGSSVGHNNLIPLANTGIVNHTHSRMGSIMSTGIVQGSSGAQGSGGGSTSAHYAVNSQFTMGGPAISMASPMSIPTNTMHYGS
Receptor-type tyrosine-protein kinase FLT3, sequence (P36888 whole entry): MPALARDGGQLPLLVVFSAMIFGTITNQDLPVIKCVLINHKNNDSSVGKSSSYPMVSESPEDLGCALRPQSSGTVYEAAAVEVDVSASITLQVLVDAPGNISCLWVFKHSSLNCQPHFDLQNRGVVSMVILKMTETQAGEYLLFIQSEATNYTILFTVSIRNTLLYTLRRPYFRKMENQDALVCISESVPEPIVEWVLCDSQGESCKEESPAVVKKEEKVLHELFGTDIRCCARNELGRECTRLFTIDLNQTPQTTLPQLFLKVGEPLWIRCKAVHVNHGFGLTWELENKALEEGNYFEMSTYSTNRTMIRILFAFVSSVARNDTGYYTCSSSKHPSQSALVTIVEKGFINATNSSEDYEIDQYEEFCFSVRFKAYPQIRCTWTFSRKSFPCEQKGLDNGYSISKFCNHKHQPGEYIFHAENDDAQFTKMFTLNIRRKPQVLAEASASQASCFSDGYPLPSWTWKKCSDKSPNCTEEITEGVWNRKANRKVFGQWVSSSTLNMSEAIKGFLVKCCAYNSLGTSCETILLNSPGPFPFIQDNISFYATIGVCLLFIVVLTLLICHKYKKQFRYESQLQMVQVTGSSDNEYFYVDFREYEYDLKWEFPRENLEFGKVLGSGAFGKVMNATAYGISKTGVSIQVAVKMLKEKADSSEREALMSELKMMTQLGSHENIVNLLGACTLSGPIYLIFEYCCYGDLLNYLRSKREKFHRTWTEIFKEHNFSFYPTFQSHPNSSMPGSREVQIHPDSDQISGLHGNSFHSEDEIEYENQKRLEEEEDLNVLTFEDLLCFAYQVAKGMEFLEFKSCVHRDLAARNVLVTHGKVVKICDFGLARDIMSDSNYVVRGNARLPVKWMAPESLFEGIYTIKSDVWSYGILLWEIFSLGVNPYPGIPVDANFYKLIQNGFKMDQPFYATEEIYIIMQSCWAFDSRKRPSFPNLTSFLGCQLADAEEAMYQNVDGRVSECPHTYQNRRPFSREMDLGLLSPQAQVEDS
RNA 5'-monophosphate methyltransferase (Homo sapiens), sequence (Q7Z5W3 whole entry): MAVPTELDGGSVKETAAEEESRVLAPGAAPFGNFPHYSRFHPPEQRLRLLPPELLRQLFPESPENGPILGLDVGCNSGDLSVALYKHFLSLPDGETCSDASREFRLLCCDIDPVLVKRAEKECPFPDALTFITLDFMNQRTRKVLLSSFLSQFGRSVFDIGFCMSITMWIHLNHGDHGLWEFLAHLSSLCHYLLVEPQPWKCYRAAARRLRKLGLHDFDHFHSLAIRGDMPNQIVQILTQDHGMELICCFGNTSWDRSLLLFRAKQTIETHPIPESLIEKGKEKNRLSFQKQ

C[C@H]1CC(=O)Nc2cc(C(=O)NCCC3CC3)ccc2N1C(=O)N1CC2CC2C1 (stereo not given in full)
IC50 [1]: > 20 µM | IC50 [2]: > 20 µM | inhibition [3]: inactive | IC50 [4]: > 20 µM | inhibition [5]: inactive | IC50 [6]: > 10 µM | IC50 [7]: > 20 µM | IC50 [8]: > 20 µM | IC50 [9]: > 20 µM | IC50 [10]: > 10 µM | inhibition [11]: Active | IC50 [12]: > 20 µM | inhibition [13]: inactive | IC50 [14]: > 20 µM | inhibition [15]: inactive | IC50 [16]: 0.088 µM | inhibition [17]: inactive | inhibition [18]: inactive | IC50 [19]: > 10 µM | inhibition [20]: inactive | IC50 [21]: > 20 µM | inhibition [22]: inactive | inhibition [23]: inactive | IC50 [24]: > 10 µM | IC50 [25]: > 20 µM | IC50 [26]: > 10 µM | logD [27]: 1.9 | deltaH [28]: -17.6 kJ/mol | inhibition [29]: inactive | inhibition [30]: inactive
